The term CC50 denotes the concentration at which the toxic effect on the cells reaches its halfway point. What is called EC50 is the concentration at which the effect is half-maximal. Broadly, the EC90 is the concentration needed for an effect of 90%. For orientation: IC50 means the concentration at which inhibition is half-maximal. The term Ki denotes a measure of affinity in units of concentration, obtained from inhibition or displacement.

Results on twelve compounds are retold here after ChEMBL document CHEMBL3792308, “Synthesis and Evaluation of 2,6-Modified Purine 2'-C-Methyl Ribonucleosides as Inhibitors of HCV Replication” (ACS Med Chem Lett, 2016).

Active and inactive are the calls of the source. No cut-off for these calls is given here.

Data set [1] is described as follows: Cytotoxicity against human PBMC after 6 days by trypan blue exclusion assay. To be noted: PBMC (peripheral blood mononuclear cells). The format is cell-based.
Data set [2] is described as follows: Cytotoxicity against African green monkey Vero cells after 3 days by hemocytometry. The format is cell-based. To be noted: chlorocebus sabaeus.
Data set [3] in a line: Drug metabolism in human HuH7 cells assessed as 2'-beta-C-methylguanosine-5'-triphosphate formation at 50 uM after 4 hrs by LC-MS/MS analysis. The format is ADME, cell-based. To be noted: huh-7, 4 h. In short, it runs like this:
(§1)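 Huh7 cells incubated with 50 μM compound for 4 h at 37 °C, then washed with phosphate-buffered saline. Intracellular metabolites extracted with 70% ice-cold methanol in water and identified by LC–MS/MS, with nucleoside mono-, di- and triphosphate levels quantified.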

Data set [4] is described as follows: Cytotoxicity against human HuH7 cells infected with HCV assessed as reduction in cellular rRNA level after 96 hrs by qRT-PCR analysis. The format is cell-based, Huh-7. Summed up:
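Huh7 toxicity was read in the same wells as the replicon assay, by extracting and amplifying cellular rRNA alongside HCV RNA.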
(In general: Real-time PCR tracks product formation cycle by cycle.)

Data set [5] in a line: Cytotoxicity against human CEM cells after 6 days by trypan blue exclusion assay. To be noted: CEM (CCRF-CEM) cells. The format is cell-based.
In the next data set the test system is Hepatitis C virus. Nature of the data set: Antiviral activity against HCV infected in HuH7 Clone B cells assessed as inhibition of viral replication after 5 days by RT-PCR method. The format is functional, organism-based, Hepacivirus hominis. To be noted: 120 h. Summed up:
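Huh7 cells carrying a subgenomic HCV replicon; HCV RNA extracted and amplified to measure replication inhibition. Tested up to 10 μM, and EC50 and EC90 are reported.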

Data set [6] is described as follows: Inhibition of host RNA polymerase 2 (unknown origin). Further details: species or system Homo sapiens. In short, it runs like this: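 Host RNA polymerase II inhibition assay with the nucleoside triphosphate tested at concentrations up to 100 μM. α-Amanitin was included as the positive control.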
Data set [7] in a line: Drug level in human HuH7 cells treated with 2-Amino-6-[N-(t-butyloxycarbonyl)aminoxy]-9H-(2'-C-methyl-beta-D-ribofuranosyl)-purine at 50 uM after 4 hrs by LC-MS/MS analysis. The format is ADME, cell-based. To be noted: huh-7, 4 h. Summed up:
as §1

A short description of data set [8]: Drug level in human HuH7 cells treated with Ethyl((((2R,3S,4R,5R)-5-(2-amino-6-(((tert-butoxycarbonyl)amino)oxy)-9H-purin-9-yl)-3,4-dihydroxy-4-methyltetrahydrofuran-2-yl)methoxy)(phenoxy)phosphoryl)-Lalaninate at 50 uM after 4 hrs by LC-MS/MS analysis. The format is ADME, cell-based. To be noted: huh-7, 4 h. Summed up:
as §1

Data set [9] can be described thus: Drug metabolism in human HuH7 cells assessed as nucleoside monophosphate derivative formation at 50 uM after 4 hrs by LC-MS/MS analysis. The format is ADME, cell-based. To be noted: huh-7, 4 h. Summed up:
as §1

A short description of data set [10]: Drug metabolism in human HuH7 cells assessed as nucleoside diphosphate derivative formation at 50 uM after 4 hrs by LC-MS/MS analysis. The format is ADME, cell-based. To be noted: huh-7, 4 h. In short, it runs like this:
as §1

Data set [11] is described as follows: Drug metabolism in human HuH7 cells assessed as nucleoside triphosphate derivative formation at 50 uM after 4 hrs by LC-MS/MS analysis. The format is ADME, cell-based. To be noted: huh-7, 4 h. Summed up:
as §1

Data set [12] is described as follows: Drug metabolism in human HuH7 cells assessed as formation of ((2R,3R,4R,5R)-5-(6-amino-2-fluoro-9H-purin-9-yl)-3,4-dihydroxy-4-methyltetrahydrofuran-2-yl)methyl tetrahydro triphosphate at 50 uM after 4 hrs by LC-MS/MS analysis. The format is ADME, cell-based. To be noted: huh-7, 4 h. Summed up:
as §1

Data set [13] addresses DNA-directed RNA polymerase, mitochondrial (Homo sapiens) (UniProt O00411). Nature of the data set: Activity at human mitochondrial RNA polymerase assessed as compound incorporation into RNA up to 100 uM relative to ATP. In short, it runs like this:
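Human mitochondrial RNA polymerase (POLRMT) incorporation of nucleoside triphosphate, tested up to 100 μM and expressed as percent incorporation normalized to ATP.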

The nature of data set [14]: Drug level in human HuH7 cells treated with (2R,3R,4R,5R)-2-(6-amino-2-fluoro-9H-purin-9-yl)-5-(hydroxymethyl)-3-methyltetrahydrofuran-3,4-diol at 50 uM after 4 hrs by LC-MS/MS analysis. The format is ADME, cell-based. To be noted: huh-7, 4 h. Summed up:
as §1

A short description of data set [15]: Drug level in human HuH7 cells treated with Ethyl((((2R,3R,4R,5R)-5-(6-amino-2-fluoro-9H-purin-9-yl)-3,4-dihydroxy-4-methyltetrahydrofuran-2-yl)methoxy)(phenoxy)phosphoryl)-L-alaninate at 50 uM after 4 hrs by LC-MS/MS analysis. The format is ADME, cell-based. To be noted: huh-7, 4 h. In short, it runs like this: as §1
Data set [16] can be described thus: Inhibition of HCV C-terminal his-tagged NS5B delta21 RNA dependent RNA polymerase assessed as inhibition of full-length 20mer RNA product formation after 120 mins by PAGE method in presence of 32P-radiolabeled GpG primer. Further details: species or system Hepacivirus hominis. Summed up: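 HCV NS5B polymerase RNA synthesis on a 20mer RNA template, run with increasing triphosphate concentrations up to 100 μM. Products resolved to follow incorporation and pausing sites opposite template uridines.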

Another data set is filed under the species Homo sapiens. Nature of the data set: Inhibition of host RNA polymerase 2 (unknown origin) up to 100 uM. In short, it runs like this:
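Host RNA polymerase II was tested with nucleoside triphosphate up to 100 μM. α-Amanitin served as the positive control.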

Sequence of DNA-directed RNA polymerase, mitochondrial (Homo sapiens) (O00411 whole entry): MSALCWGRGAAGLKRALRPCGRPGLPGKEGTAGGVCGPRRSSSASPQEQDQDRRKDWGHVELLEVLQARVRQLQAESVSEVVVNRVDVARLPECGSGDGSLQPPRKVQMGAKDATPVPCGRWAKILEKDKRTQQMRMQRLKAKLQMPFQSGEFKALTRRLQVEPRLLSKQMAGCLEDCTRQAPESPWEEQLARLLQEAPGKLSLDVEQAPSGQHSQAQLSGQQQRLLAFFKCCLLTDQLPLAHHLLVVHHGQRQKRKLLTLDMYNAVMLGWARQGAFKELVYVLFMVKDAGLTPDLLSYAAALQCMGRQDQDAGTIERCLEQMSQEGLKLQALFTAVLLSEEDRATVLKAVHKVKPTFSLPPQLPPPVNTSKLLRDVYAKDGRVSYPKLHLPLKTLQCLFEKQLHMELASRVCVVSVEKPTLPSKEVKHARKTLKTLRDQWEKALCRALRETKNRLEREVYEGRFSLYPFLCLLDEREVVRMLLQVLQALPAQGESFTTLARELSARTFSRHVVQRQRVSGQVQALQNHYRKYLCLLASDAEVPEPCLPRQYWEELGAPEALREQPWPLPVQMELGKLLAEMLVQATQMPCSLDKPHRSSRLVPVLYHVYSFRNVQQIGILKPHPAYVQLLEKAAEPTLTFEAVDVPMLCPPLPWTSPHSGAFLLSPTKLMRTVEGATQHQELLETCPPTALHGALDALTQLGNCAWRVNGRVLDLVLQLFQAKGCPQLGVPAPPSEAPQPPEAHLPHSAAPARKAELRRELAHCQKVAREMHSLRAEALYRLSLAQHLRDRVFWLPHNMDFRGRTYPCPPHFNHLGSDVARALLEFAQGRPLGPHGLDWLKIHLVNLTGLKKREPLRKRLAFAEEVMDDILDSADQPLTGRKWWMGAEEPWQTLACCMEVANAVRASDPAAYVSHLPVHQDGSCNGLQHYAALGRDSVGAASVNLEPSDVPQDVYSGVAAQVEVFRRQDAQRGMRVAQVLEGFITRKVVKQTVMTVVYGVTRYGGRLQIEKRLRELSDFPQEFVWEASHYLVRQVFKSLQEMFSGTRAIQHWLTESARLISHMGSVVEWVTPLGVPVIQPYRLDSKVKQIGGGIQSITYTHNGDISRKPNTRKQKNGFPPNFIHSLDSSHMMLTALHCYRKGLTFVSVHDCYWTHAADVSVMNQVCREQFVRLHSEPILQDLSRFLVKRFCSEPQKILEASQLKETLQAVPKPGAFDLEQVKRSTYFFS

With `CCOC(=O)[C@H](C)NP(=O)(OC[C@H]1O[C@@H](n2cnc3c(ONC(=O)OC(C)(C)C)nc(N)nc32)[C@](C)(O)[C@@H]1O)Oc1ccccc1` (stereo not given in full), the CC50 at 144 h in [1] is > 100 µM. Further, the CC50 at 72 h in data set [2] was > 100 µM. In addition, the Drug metabolism entry in data set [3] was “metabolite_detected”. The CC50 at 96 h in [4] is > 10 µM. In [5], this compound displayed a CC50 at 144 h of 39 µM. In addition, in the data set with Hepatitis C virus, the EC50 is 0.3 µM and the EC90 worked out at 0.9 µM.
Turning to `CC[C@H](C)[C@@H]1NC(=O)CNC(=O)[C@@H]2Cc3c([nH]c4cc(O)ccc34)[S+]([O-])C[C@H](NC(=O)CNC1=O)C(=O)N[C@@H](CC(N)=O)C(=O)N1C[C@H](O)C[C@H]1C(=O)N[C@@H]([C@@H](C)[C@@H](O)CO)C(=O)N2` (stereo not given in full), the half-maximal inhibitory concentration (IC50) in data set [6] worked out at 0.0025 µM.
As to `CC(C)(C)OC(=O)NOc1nc(N)nc2c1ncn2[C@@H]1O[C@H](CO)[C@@H](O)[C@@]1(C)O`, the CC50 at 144 h in data set [1] was > 100 µM. Further, the CC50 at 72 h in [2] is > 100 µM. Moreover, in data set [3], the Drug metabolism result is listed as “metabolite_detected”. Also, the cytotoxic concentration (CC50) at 96 h in data set [4] was > 10 µM. Further, the CC50 at 144 h in data set [5] was > 100 µM. In the data set with Hepatitis C virus, the EC50 came to 0.9 µM and the EC90 turned out to be 8.4 µM.
As for `C[C@@]1(O)[C@H](O)[C@@H](COP(=O)(O)OP(=O)(O)OP(=O)(O)O)O[C@H]1n1cnc2c(=O)[nH]c(N)nc21` [INX-09114], the Drug metabolism entry in data set [7] and in data set [8] was “metabolite_detected” each time.
As to `CCOC(=O)[C@H](C)NP(=O)(OC[C@H]1O[C@@H](n2cnc3c(N)nc(OC)nc32)[C@](C)(O)[C@@H]1O)Oc1ccccc1` (stereo not given in full), the Drug metabolism result in [9], in data set [10] and in data set [11] was “metabolite_detected” in each case. Also, the CC50 at 144 h in [1] and in [5] was > 100 µM in each case. Moreover, in data set [2], the CC50 at 72 h is > 100 µM. The CC50 at 96 h in [4] was > 10 µM. For the same compound, the EC50 in the data set with Hepatitis C virus was 1 µM. In addition, the EC90 with Hepatitis C virus was 2.8 µM.
As to `CCOC(=O)[C@H](C)NP(=O)(OC[C@H]1O[C@@H](n2cnc3c(N)nc(F)nc32)[C@](C)(O)[C@@H]1O)Oc1ccccc1` (stereo not given in full), the Drug metabolism result in data set [9], in data set [12], in [10] and in data set [11] was “metabolite_detected” each time. For the same compound, the CC50 at 144 h in data set [1] and in data set [5] was > 100 µM each time. Besides, in data set [2], the CC50 at 72 h was > 100 µM. Besides, in data set [4], the CC50 at 96 h is > 10 µM. Also, in the data set with Hepatitis C virus, the EC50 turned out to be 2.7 µM. The EC90 in the data set with Hepatitis C virus turned out to be 8.3 µM.
`C[C@@]1(O)[C@H](O)[C@@H](CO)O[C@H]1n1cnc2c(N)nc(F)nc21`: the CC50 at 144 h in [1] and in data set [5] was > 100 µM throughout. The CC50 at 72 h in data set [2] is > 100 µM. Further, in data set [12], the Drug metabolism entry was “metabolite_detected”. Further, the CC50 at 96 h in data set [4] is > 10 µM. For the same compound, in the data set with Hepatitis C virus, the concentration for a half-maximal effect (EC50) is > 10 µM. In addition, the EC90 in the data set with Hepatitis C virus is > 10 µM.
Turning to `CCOC(=O)[C@H](C)NP(=O)(OC[C@H]1O[C@@H](n2cnc3c(N)nc(N=[N+]=[N-])nc32)[C@](C)(O)[C@@H]1O)Oc1ccccc1` (stereo not given in full), the Drug metabolism entry in data set [9], in [10] and in data set [11] was “metabolite_detected” throughout. The CC50 at 144 h in data set [1] and in [5] was > 100 µM each time. For the same compound, the CC50 at 72 h in [2] is > 100 µM. Also, the CC50 at 96 h in data set [4] was > 10 µM. In addition, the EC50 with Hepatitis C virus was 2.3 µM. Moreover, the EC90 in the data set on Hepatitis C virus amounted to 3 µM.
For `C[C@@]1(O)[C@H](O)[C@@H](COP(=O)(O)OP(=O)(O)OP(=O)(O)O)O[C@H]1n1cnc2c(N)nc(F)nc21`, the Activity in [13] worked out at 11%. Further, the Drug metabolism result in [14] and in [15] was “metabolite_detected” each time. Besides, the inhibition constant (Ki) in data set [16] came to 32 µM. In the data set listed under Homo sapiens, the inhibition entry was “inactive”.
With `CCOC(=O)[C@H](C)NP(=O)(OC[C@H]1O[C@@H](n2cnc3c(P(=O)(OCC)OCC)nc(N)nc32)[C@](C)(O)[C@@H]1O)Oc1ccccc1` (stereo not given in full), the CC50 at 144 h in data set [1] was > 100 µM. The CC50 at 72 h in data set [2] is > 100 µM. Moreover, in data set [4], the CC50 at 96 h is > 10 µM. In addition, in data set [5], the CC50 at 144 h was > 100 µM. For the same compound, in the data set on Hepatitis C virus, the EC50 was > 10 µM and the EC90 is > 10 µM.
The compound `COc1nc(N)nc2c1ncn2[C@@H]1O[C@H](COP(=O)(N[C@@H](C)C(=O)OCC(C)(C)C)Oc2cccc3ccccc23)[C@@H](O)[C@@]1(C)O` (stereo not given in full) [BMS-986094] returned a CC50 at 144 h in data set [1] of 4.5 µM. In data set [2], this compound yielded a CC50 at 72 h of 14 µM. Further, the CC50 at 96 h in data set [4] was found to be 0.8 µM. For the same compound, the CC50 at 144 h in data set [5] worked out at 8 µM. Also, in the data set on Hepatitis C virus, the EC50 worked out at 0.02 µM and the EC90 was 0.04 µM.
Turning to `CCOC(=O)[C@H](C)NP(=O)(OC[C@H]1O[C@@H](n2cnc3c(OC)nc(OC)nc32)[C@](C)(O)[C@@H]1O)Oc1ccccc1` (stereo not given in full), in data set [1], the CC50 at 144 h is > 100 µM. Further, the CC50 at 72 h in data set [2] was > 100 µM. In addition, the CC50 at 96 h in data set [4] was > 10 µM. Also, in data set [5], the CC50 at 144 h was > 100 µM. In addition, in the data set with Hepatitis C virus, the EC50 is > 10 µM and the EC90 was > 10 µM.
